pIC50: −log10 of the molar value.
Assays:
A2780S = assay: Antiproliferative activity against human A2780S cells after 48 to 72 hrs by MTT assay; format: functional, cell-based
How it was run: (§1)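 Cells in log phase seeded and allowed to adhere, then exposed to graded compound concentrations for 48 h or 72 h; MTT added for a further 2-3 h, formazan dissolved in DMSO. IC50 taken from dose-response curves; mean ± SD of at least three independent experiments.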

MCF7 [1] = assay: Induction of apoptosis in human MCF7 cells assessed as early apoptotic cells at 10 uM after 48 hrs by annexin V-FITC/PI dual staining based flow cytometry (reference value: 11%); format: functional
NCI/ADR-RES [2] = assay: Induction of apoptosis in human MCF7/ADR cells assessed as viable cells at 30 uM after 48 hrs by annexin V-FITC/PI dual staining based flow cytometry (reference value: 89.8%); format: functional; settings: read-out: Activity
MCF7 [3] = assay: Induction of apoptosis in human MCF7 cells assessed as necrotic cells at 10 uM after 48 hrs by annexin V-FITC/PI dual staining based flow cytometry (reference value: 0.16%); format: functional
[4] = Resistance index, ratio of IC50 for human A2780T cells to IC50 for human A2780S cells; format: functional
MCF7 [5] = assay: Antiproliferative activity against human MCF7 cells at 1 uM after 48 to 72 hrs by MTT assay relative to control; format: functional
How it was run: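 Single-concentration screen in the MTT proliferation assay: log-phase cells seeded and allowed to adhere, exposed to compound at 1 µM for 48 h or 72 h, MTT added for 2-3 h, formazan dissolved in DMSO; percent inhibition versus control.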

NCI/ADR-RES [6] = assay: Antiproliferative activity against human MCF7/ADR cells after 48 to 72 hrs by MTT assay; format: functional, cell-based; how it was run: as §1
NCI/ADR-RES [7] = assay: Induction of apoptosis in human MCF7/ADR cells assessed as early apoptotic cells at 30 uM after 48 hrs by annexin V-FITC/PI dual staining based flow cytometry (reference value: 2.72%); format: functional
MCF7 [8] = assay: Cell cycle arrest in human MCF7 cells assessed as accumulation at G2/M phase at 3 uM after 18 hrs by propidium iodide staining based flow cytometry (reference value: 9.98%); format: functional
NCI/ADR-RES [9] = assay: Induction of apoptosis in human MCF7/ADR cells assessed as necrotic cells at 30 uM after 48 hrs by annexin V-FITC/PI dual staining based flow cytometry (reference value: 2.43%); format: functional
[10] = Selectivity ratio of IC50 for HUVEC to IC50 for human A2780S cells; format: toxicity; settings: HUVEC versus A2780S cells
Mus musculus = assay: Toxicity in athymic nude Balb/C mouse xenografted with human H460 cells assessed as effect on abnormal behaviour at 100 mg/kg, po administered 3 times per week measured every 2 days; format: organism-based; settings: in vivo, 48 h
How it was run: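 Nude mice, 5-to-6-week-old females, given 5 × 10^6 H460 cells sc in right flank in HBSS; at 100 mm3 tumour volume randomized, 6 per group. Vehicle; oral 100 mg/kg three times weekly; or ip 30 mg/kg once weekly. Toxicity signs and mortality observed daily; body weight measured every 2 days.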

NCI/ADR-RES [11] = assay: Induction of apoptosis in human MCF7/ADR cells assessed as viable cells at 100 uM after 48 hrs by annexin V-FITC/PI dual staining based flow cytometry (reference value: 89.8%); format: functional; settings: read-out: Activity
[12] = Resistance index, ratio of IC50 for human MCF7/ADR cells to IC50 for human MCF7 cells; format: functional
MCF7 [13] = assay: Induction of apoptosis in human MCF7 cells assessed as viable cells at 30 uM after 48 hrs by annexin V-FITC/PI dual staining based flow cytometry (reference value: 77.8%); format: functional; settings: MCF7, 48 h, read-out: Activity
MCF7 [14] = assay: Cell cycle arrest in human MCF7 cells assessed as accumulation at S phase at 10 uM after 18 hrs by propidium iodide staining based flow cytometry (reference value: 44.80%); format: functional
NCI/ADR-RES [15] = assay: Induction of apoptosis in human MCF7/ADR cells assessed as necrotic cells at 100 uM after 48 hrs by annexin V-FITC/PI dual staining based flow cytometry (reference value: 2.43%); format: functional
MCF7 [16] = assay: Cell cycle arrest in human MCF7 cells assessed as accumulation at G0/G1 phase at 10 uM after 18 hrs by propidium iodide staining based flow cytometry (reference value: 45.22%); format: functional
NCI/ADR-RES [17] = assay: Induction of apoptosis in human MCF7/ADR cells assessed as late apoptotic cells at 10 uM after 48 hrs by annexin V-FITC/PI dual staining based flow cytometry (reference value: 5.02%); format: functional
NCI-H460 = assay: Antitumor activity against human H460 cells xenografted in athymic nude Balb/C mouse assessed as tumor growth inhibition at 100 mg/kg, po administered 3 times per week measured on day 18 relative to control; format: functional; settings: 432 h, read-out: TGI
How it was run: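 Nude mice (5-6 weeks old, female) implanted sc in right flank with 5 × 10^6 H460 cells in HBSS; at 100 mm3 tumours, randomised 6 per group to vehicle, oral 100 mg/kg three times weekly, or ip 30 mg/kg once weekly. Tumour volume by caliper every 2 days as (π/6) × length × width²; body weight recorded; inhibition from tumour weights versus control.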

[18] = Selectivity ratio of IC50 for HUVEC to IC50 for human A2780T cells; format: toxicity; settings: HUVEC versus A2780T cells
MCF7 [19] = assay: Cell cycle arrest in human MCF7 cells assessed as accumulation at G2/M phase after 18 hrs by propidium iodide staining based flow cytometry; format: functional
MCF7 [20] = assay: Induction of apoptosis in human MCF7 cells assessed as viable cells at 10 uM after 48 hrs by annexin V-FITC/PI dual staining based flow cytometry (reference value: 77.8%); format: functional; settings: MCF7, 48 h, read-out: Activity
Raji = assay: Antiproliferative activity against human Raji cells after 48 to 72 hrs by MTT assay; format: functional, cell-based; how it was run: as §1
MCF7 [21] = assay: Induction of apoptosis in human MCF7 cells assessed as viable cells at 3 uM after 48 hrs by annexin V-FITC/PI dual staining based flow cytometry (reference value: 77.8%); format: functional; settings: MCF7, 48 h, read-out: Activity
MCF7 [22] = assay: Induction of apoptosis in human MCF7 cells assessed as necrotic cells at 3 uM after 48 hrs by annexin V-FITC/PI dual staining based flow cytometry (reference value: 0.16%); format: functional
MCF7 [23] = assay: Induction of apoptosis in human MCF7 cells assessed as early apoptotic cells at 30 uM after 48 hrs by annexin V-FITC/PI dual staining based flow cytometry (reference value: 11%); format: functional
NCI/ADR-RES [24] = assay: Induction of apoptosis in human MCF7/ADR cells assessed as early apoptotic cells at 10 uM after 48 hrs by annexin V-FITC/PI dual staining based flow cytometry (reference value: 2.72%); format: functional
NCI/ADR-RES [25] = assay: Induction of apoptosis in human MCF7/ADR cells assessed as necrotic cells at 3 uM after 48 hrs by annexin V-FITC/PI dual staining based flow cytometry (reference value: 2.43%); format: functional
MCF7 [26] = assay: Cell cycle arrest in human MCF7 cells assessed as accumulation at G2/M phase at 30 uM after 18 hrs by propidium iodide staining based flow cytometry (reference value: 9.98%); format: functional
MCF7 [27] = assay: Cell cycle arrest in human MCF7 cells assessed as accumulation at G0/G1 phase at 3 uM after 18 hrs by propidium iodide staining based flow cytometry (reference value: 45.22%); format: functional

In the case of N#Cc1ccc(COc2cccc(/C=N/NC(=O)c3cc4c(cn3)[nH]c3ccccc34)c2)cc1, the pIC50 (A2780S) was 5.52, the Activity (MCF7 [1]) was 13.1% and the viability at 30 µM (NCI/ADR-RES [2]) was 64.8%. For the same compound, the Activity (MCF7 [3]) was 0.3%, the “Ratio IC50” value [4] was 1.32 and the inhibition at 1 µM (MCF7 [5]) was 59.6%. The pIC50 (NCI/ADR-RES [6]) was 6.01, the Activity (NCI/ADR-RES [7]) was 4.85% and the Activity (MCF7 [8]) was 9.31%. For the same compound, the Activity (NCI/ADR-RES [9]) was 8.52%, the selectivity ratio [10] was 29.3 and the Activity (Mus musculus) was “Non-Toxic”. For the same compound, the viability at 100 µM (NCI/ADR-RES [11]) was 53.5%, the “Ratio IC50” value [12] was 1.06 and the viability at 30 µM (MCF7 [13]) was 50.9%. The Activity (MCF7 [14]) was 56.38%, the Activity (NCI/ADR-RES [15]) was 9.14% and the Activity (MCF7 [16]) was 36.05%. The Activity (NCI/ADR-RES [17]) was 19.1%, the inhibition in vivo at 100 mg/kg (NCI-H460) was 17.2% and the selectivity ratio [18] was 22.2. The Activity (MCF7 [19]) was “Dose-dependent effect”, the viability at 10 µM (MCF7 [20]) was 66.6% and the pIC50 (Raji) was 5.92 to 5.97. The viability at 3 µM (MCF7 [21]) was 66.8%, the Activity (MCF7 [22]) was 0.26% and the Activity (MCF7 [23]) was 19.4%. The Activity (NCI/ADR-RES [24]) was 4.38%, the Activity (NCI/ADR-RES [25]) was 6.04% and the Activity (MCF7 [26]) was 6.06%. For the same compound, the Activity (MCF7 [27]) was 34.57%.
